The text below walks through data of ChEMBL document CHEMBL1132418, “Structure-immunosuppressive activity relationships of new analogues of 15-deoxyspergualin. 1. Structural modifications of the hydroxyglycine moiety” (1999).

Common to all, as to type: functional
Experiment [1] has as its system Mus musculus. Nature of the experiment: In vivo immunosuppressive activity in mouse GVHD (graft-versus-host disease) model and the mean survival days evaluated (dose of 3 mg/kg). An outline of the steps: (§1)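 Mouse GVHD model. Compounds were dissolved in aqueous solution and given i.p. on days 1 to 10 (day 6 omitted), first at 3 mg/kg/day and then at 1 mg/kg/day. Survival was followed to day 60 after cell injection and reported as mean survival in days ± deviation.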

Experiment [2] concerns Mus musculus. Nature of the experiment: In vivo immunosuppressive activity at a dose of 1 mg/kg in mouse GVHD (graft-versus-host disease) model and the mean survival days evaluated. An outline of the steps:
as §1

In experiment [3] the test system is Rattus norvegicus. Nature of the experiment: Compound (6 mg/kg) is evaluated for prevention of graft rejection after heart allotransplantation in the Dark Agouti to Lewis rat combination. Put shortly:
(§2)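 Dark Agouti donor hearts transplanted into Lewis rat recipients (fully histoincompatible; high-responder recipient). Compounds given daily i.p. at 6 mg/kg/day for 10 days, starting 1 day after surgery. Graft survival recorded for each animal in days and reported as mean ± SD, with a statistical comparison against controls.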

The species entered for experiment [4] is Rattus norvegicus. The experiment is described as follows: Compound is evaluated for prevention of graft rejection after heart allotransplantation in the dark agouti Lewis rat combination. An outline of the steps: as §2

In the case of `NCCCNCCCCNC(=O)COC(=O)NCCCCCCN=C(N)N`, the Mean survival in experiment [1] is 13 days.

On to `NCCCNCCCCNCCC(=O)NCCCCCCN=C(N)N`, for which the Mean survival in experiment [1] came out at 13 days.

The compound `NCCCNCCCCNC(=O)CNC(=O)NCCCCCCN=C(N)N` came in with a Mean survival in experiment [1] of 24 days.

Turning to `NCCCNCCCCC(=O)NCC(=O)NCCCCCCN=C(N)N`, the Mean survival in experiment [1] amounted to 22 days.

As for `NCCCNCCCCNC(=O)C(Cc1ccccc1)C(=O)NCCCCCCN=C(N)N` (configuration not stated), the Mean survival in experiment [1] stood at 16 days.

`COC(OC)(C(=O)NCCCCCCN=C(N)N)C(=O)NCCCCNCCCN`: in experiment [1], the Mean survival was determined as 12 days.

Compound `NCCCNCCCCNC(=O)/C=C\C(=O)NCCCCCCN=C(N)N` registered a Mean survival in experiment [1] of 17 days.

`CC(=O)NC(C(=O)NCCCCCCN=C(N)N)C(=O)NCCCCNCCCN` (configuration not stated) showed a Mean survival in experiment [1] of 16 days.

With `NCCCNCCCCOC(=O)NCC(=O)NCCCCCCN=C(N)N`, the Mean survival in experiment [2] was 55 days; in experiment [1], 48 days.

In the case of `NCCCNCCCCNC(=O)C(O)C(=O)NCCCCCCN=C(N)N` (configuration not stated), the Mean survival in experiment [2] turned out to be 12 days; in experiment [1], 53 days; in experiment [3], 33 days.

The compound `CC(C(=O)NCCCCCCN=C(N)N)C(=O)NCCCCNCCCN` (configuration not stated) gave a Mean survival in experiment [1] of 16 days.

`CN(CCCCCCN=C(N)N)C(=O)COC(=O)NCCCCNCCCN` yielded a Mean survival in experiment [1] of 14 days.

Consider `N=C(N)NCCCCCCNC(=O)COC(=O)NCCCCNCCCN` [TRESPERIMUS], for which the Mean survival in experiment [2] came out at 46 days; in experiment [1], 58 days; in experiment [3], 54 days.

In the case of `NCCCNCCCCNC(=O)C(O)CC(=O)NCCCCCCN=C(N)N` (configuration not stated), the Mean survival in experiment [1] is 15 days.

With `NCCCNCCCCNC(=O)/C=C/C(=O)NCCCCCCN=C(N)N`, the Mean survival in experiment [1] turned out to be 17 days.

In experiment [1], `CN(CCCCNCCCN)C(=O)OCC(=O)NCCCCCCN=C(N)N` returned a Mean survival of 15 days.

Regarding `NCCCNCCCCNC(=O)CCCCCCCCCN=C(N)N`, the Mean survival in experiment [1] worked out at 16 days.

`NCCCNCCCCNC(=O)C(C(=O)NCCCCCCN=C(N)N)c1ccccc1` (configuration not stated) gave a Mean survival in experiment [1] of 19 days.

Turning to `NCCCNCCCCNC(=O)C(N)C(=O)NCCCCCCN=C(N)N` (configuration not stated), the Mean survival in experiment [1] turned out to be 16 days.

For the compound `CN(CCCCNCCCN)C(=O)CC(=O)NCCCCCCN=C(N)N`, in experiment [1], the Mean survival came out at 12 days.

Compound `NCCCNCCCCNC(=O)NCCC(=O)NCCCCCCN=C(N)N` gave a Mean survival in experiment [1] of 15 days.

In the case of `NCCCNCCCCOC(=O)NCNC(=O)CCCCCCN=C(N)N`, the Mean survival in experiment [2] amounted to 32 days; in experiment [1] it was 58 days.

With `NCCCNCCCCNS(=O)(=O)CC(=O)NCCCCCCN=C(N)N`, the Mean survival in experiment [1] was found to be 15 days.

As to `N=C(N)NCCCCCCC(=O)NC(O)C(=O)NCCCCNCCCN` (configuration not stated) [GUSPERIMUS], the Mean survival was determined as 38 days in experiment [2], 57 days in experiment [1] and 38 days in experiment [3].

Take `NCCCNCCCCNC(=O)C(=O)NCCCCCCN=C(N)N`: the Mean survival in experiment [2] worked out at 53 days; in experiment [1] it was 34 days; in experiment [3], 12 days.

For `NCCCNCCCCCC(=O)NCC(=O)NCCCCCCN=C(N)N`, the Mean survival in experiment [1] worked out at 18 days.

`NCCCNCCCCNC(=O)NCC(=O)NCCCCCCN=C(N)N`: the results for the Mean survival in experiment [2], in experiment [1] and in experiment [4] were 42 days, 48 days and 12 days, respectively.

For the compound `NCCCNCCCCNC(=O)CC(=O)NCCCCCCN=C(N)N`, the Mean survival in experiment [2] stood at 53 days; in experiment [1], 52 days; in experiment [3] it was 9 days.

With `CCC(C(=O)NCCCCCCN=C(N)N)C(=O)NCCCCNCCCN` (configuration not stated), the Mean survival in experiment [1] is 19 days.

As to `NCCCNCCCCNC(=O)OCCNCCCCCCN=C(N)N`, in experiment [1], the Mean survival stood at 34 days.

As for `NCCCNCCCCNC(=O)OCCC(=O)NCCCCCCN=C(N)N`, the Mean survival in experiment [1] is 13 days.

For `CN(CCCCCCN=C(N)N)C(=O)CC(=O)NCCCCNCCCN`, in experiment [1], the Mean survival worked out at 14 days.

In the case of `COC(C(=O)NCCCCCCN=C(N)N)C(=O)NCCCCNCCCN` (configuration not stated), the figures for the Mean survival in experiment [2] and in experiment [1] were 27 days and 55 days, respectively.

The compound `NCCCNCCCCNC(=O)CCC(=O)NCCCCCCN=C(N)N` showed a Mean survival in experiment [1] of 16 days.

Consider `NCCCNCCCCNC(=O)C(CO)(CO)C(=O)NCCCCCCN=C(N)N`, for which, in experiment [1], the Mean survival came to 17 days.

`CN(CC(=O)NCCCCCCN=C(N)N)C(=O)NCCCCNCCCN`: in experiment [1], the Mean survival is 17 days.

For `NCCCNCCCCNC(=O)C(F)C(=O)NCCCCCCN=C(N)N` (configuration not stated), the Mean survival in experiment [2] amounted to 18 days; in experiment [1], 60 days.

Regarding `NCCCNCCCCNC(=O)SCC(=O)NCCCCCCN=C(N)N`, the Mean survival in experiment [1] is 17 days.

`NCCCNCCCCNC(=O)C(OCc1ccccc1)C(=O)NCCCCCCN=C(N)N` (configuration not stated): the Mean survival in experiment [1] is 14 days.

For `CC(C)(C(=O)NCCCCCCN=C(N)N)C(=O)NCCCCNCCCN`, the Mean survival in experiment [1] was determined as 15 days.

In experiment [1], `NCCCNCCCCNC(=O)CCCC(=O)NCCCCCCN=C(N)N` had a Mean survival of 15 days.
